Experiments:
[1] = tested on: Mycobacterium tuberculosis; experiment: Inhibition of multidrug resistance efflux pump in Mycobacterium tuberculosis H37Rv assessed as ofloxacin MIC at 32 ug/ml after 7 days by two-dimensional broth microdilution checkerboard assay; settings: 168 h
[2] = tested on: Mycobacterium tuberculosis; experiment: Inhibition of multidrug resistance efflux pump in Mycobacterium tuberculosis H37Rv assessed as reduction in rifampin MIC at 128 ug/ml after 7 days by two-dimensional broth microdilution checkerboard assay
[3] = tested on: Mycobacterium tuberculosis; experiment: Inhibition of multidrug resistance efflux pump in Mycobacterium tuberculosis H37Rv assessed as reduction in rifampin MIC at 16 ug/ml after 7 days by two-dimensional broth microdilution checkerboard assay
How it was run: (§1)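 M. tuberculosis H37Rv two-dimensional broth microdilution checkerboard. MICs of INH, RIF, AMK, OFX or EtBr were determined without and with graded sub-inhibitory compound concentrations, starting at ½ MIC. Where MIC was undeterminable, the highest concentration still permitting growth was taken as ½ MIC. FIC = MIC of antibacterial in combination / MIC alone. FIC ≤0.25 was scored as synergism and ≥2 as antagonism.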

[4] = tested on: Mycobacterium tuberculosis; experiment: Inhibition of multidrug resistance efflux pump in Mycobacterium tuberculosis H37Rv assessed as reduction in rifampin MIC at 8 ug/ml after 7 days by two-dimensional broth microdilution checkerboard assay; how it was run: as §1
[5] = tested on: Mycobacterium tuberculosis H37Rv; experiment: Ratio of thioridazine to compound for Inhibition of multidrug resistance efflux pump in Mycobacterium tuberculosis H37Rv using ethidium bromide as substrate assessed as relative final fluorescence at 1/2 MIC by real-time fluorometry
How it was run: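 H37Rv cells were loaded with EtBr at 0.5 µg/mL with test compound at ½ MIC. Where the MIC exceeded the testable range, the last determinable concentration was taken as ½ MIC. EtBr retention was followed by real-time fluorometry and expressed as relative final fluorescence (RFF), with verapamil and thioridazine as controls.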

[6] = tested on: Mycobacterium tuberculosis; experiment: Inhibition of multidrug resistance efflux pump in Mycobacterium tuberculosis H37Rv assessed as isoniazid MIC at 256 ug/ml after 7 days by two-dimensional broth microdilution checkerboard assay; settings: 168 h; how it was run: as §1
[7] = tested on: Mycobacterium tuberculosis; experiment: Inhibition of multidrug resistance efflux pump in Mycobacterium tuberculosis H37Rv assessed as isoniazid MIC at 64 ug/ml after 7 days by two-dimensional broth microdilution checkerboard assay; settings: 168 h
[8] = tested on: Mycobacterium tuberculosis; experiment: Inhibition of multidrug resistance efflux pump in Mycobacterium tuberculosis H37Rv assessed as rifampin MIC at 256 ug/ml after 7 days by two-dimensional broth microdilution checkerboard assay; settings: 168 h; how it was run: as §1
[9] = tested on: Mycobacterium tuberculosis; experiment: Inhibition of multidrug resistance efflux pump in Mycobacterium tuberculosis H37Rv assessed as rifampin MIC at 32 ug/ml after 7 days by two-dimensional broth microdilution checkerboard assay; settings: 168 h
[10] = tested on: Mycobacterium tuberculosis; experiment: Inhibition of multidrug resistance efflux pump in Mycobacterium tuberculosis H37Rv assessed as amikacin MIC at 2 ug/ml after 7 days by two-dimensional broth microdilution checkerboard assay; settings: 168 h
[11] = tested on: Mycobacterium tuberculosis; experiment: Inhibition of multidrug resistance efflux pump in Mycobacterium tuberculosis H37Rv assessed as reduction in isoniazid MIC at 64 ug/ml after 7 days by two-dimensional broth microdilution checkerboard assay; how it was run: as §1
[12] = tested on: Mycobacterium tuberculosis; experiment: Inhibition of multidrug resistance efflux pump in Mycobacterium tuberculosis H37Rv assessed as reduction in amikacin MIC at 64 ug/ml after 7 days by two-dimensional broth microdilution checkerboard assay; how it was run: as §1
[13] = tested on: Mycobacterium tuberculosis; experiment: Inhibition of multidrug resistance efflux pump in Mycobacterium tuberculosis H37Rv assessed as reduction in ofloxacin MIC at 64 ug/ml after 7 days by two-dimensional broth microdilution checkerboard assay; how it was run: as §1
[14] = tested on: Mycobacterium tuberculosis; experiment: Inhibition of multidrug resistance efflux pump in Mycobacterium tuberculosis H37Rv assessed as reduction in ethidium bromide MIC at 64 ug/ml after 7 days by two-dimensional broth microdilution checkerboard assay
[15] = tested on: Mycobacterium tuberculosis; experiment: Inhibition of multidrug resistance efflux pump in Mycobacterium tuberculosis H37Rv assessed as reduction in isoniazid MIC at 256 ug/ml after 7 days by two-dimensional broth microdilution checkerboard assay; how it was run: as §1
[16] = tested on: Mycobacterium tuberculosis; experiment: Inhibition of multidrug resistance efflux pump in Mycobacterium tuberculosis H37Rv assessed as reduction in amikacin MIC at 256 ug/ml after 7 days by two-dimensional broth microdilution checkerboard assay; how it was run: as §1
[17] = tested on: Mycobacterium tuberculosis; experiment: Inhibition of multidrug resistance efflux pump in Mycobacterium tuberculosis H37Rv assessed as reduction in ofloxacin MIC at 256 ug/ml after 7 days by two-dimensional broth microdilution checkerboard assay; how it was run: as §1
[18] = tested on: Mycobacterium tuberculosis; experiment: Inhibition of multidrug resistance efflux pump in Mycobacterium tuberculosis H37Rv assessed as reduction in ethidium bromide MIC at 256 ug/ml after 7 days by two-dimensional broth microdilution checkerboard assay; how it was run: as §1
[19] = tested on: Mycobacterium tuberculosis; experiment: Inhibition of multidrug resistance efflux pump in Mycobacterium tuberculosis H37Rv assessed as rifampin MIC at 1.88 ug/ml after 7 days by two-dimensional broth microdilution checkerboard assay; settings: 168 h
How it was run: (§2)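 M. tuberculosis H37Rv ATCC27294. MICs of INH, RIF, AMK, OFX and EtBr were determined alone and with sub-inhibitory concentrations of test compound by two-dimensional broth microdilution checkerboard. Where a compound's MIC was not determinable, the highest concentration still allowing growth was taken as ½ MIC. FIC = MIC in combination / MIC alone. FIC ≤0.25 was scored as synergism and ≥2 as antagonism.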

[20] = tested on: Mycobacterium tuberculosis; experiment: Inhibition of multidrug resistance efflux pump in Mycobacterium tuberculosis H37Rv assessed as rifampin MIC at 0.47 ug/ml after 7 days by two-dimensional broth microdilution checkerboard assay; settings: 168 h; how it was run: as §2
[21] = tested on: Mycobacterium tuberculosis; experiment: Inhibition of multidrug resistance efflux pump in Mycobacterium tuberculosis H37Rv assessed as amikacin MIC at 7.5 ug/ml after 7 days by two-dimensional broth microdilution checkerboard assay; settings: 168 h; how it was run: as §1
[22] = tested on: Mycobacterium tuberculosis; experiment: Inhibition of multidrug resistance efflux pump in Mycobacterium tuberculosis H37Rv assessed as amikacin MIC at 0.23 ug/ml after 7 days by two-dimensional broth microdilution checkerboard assay; settings: 168 h; how it was run: as §2
[23] = tested on: Mycobacterium tuberculosis; experiment: Inhibition of multidrug resistance efflux pump in Mycobacterium tuberculosis H37Rv assessed as amikacin MIC at 0.12 ug/ml after 7 days by two-dimensional broth microdilution checkerboard assay; settings: 168 h; how it was run: as §2
[24] = tested on: Mycobacterium tuberculosis; experiment: Inhibition of multidrug resistance efflux pump in Mycobacterium tuberculosis H37Rv assessed as ofloxacin MIC at 1.88 ug/ml after 7 days by two-dimensional broth microdilution checkerboard assay; settings: 168 h; how it was run: as §2
[25] = tested on: Mycobacterium tuberculosis; experiment: Inhibition of multidrug resistance efflux pump in Mycobacterium tuberculosis H37Rv assessed as ethidium bromide MIC at 0.12 ug/ml after 7 days by two-dimensional broth microdilution checkerboard assay; settings: 168 h; how it was run: as §2
[26] = tested on: Mycobacterium tuberculosis; experiment: Inhibition of multidrug resistance efflux pump in Mycobacterium tuberculosis H37Rv assessed as reduction in amikacin MIC at 7.5 ug/ml after 7 days by two-dimensional broth microdilution checkerboard assay; how it was run: as §1
[27] = tested on: Mycobacterium tuberculosis; experiment: Inhibition of multidrug resistance efflux pump in Mycobacterium tuberculosis H37Rv assessed as reduction in ethidium bromide MIC at 7.5 ug/ml after 7 days by two-dimensional broth microdilution checkerboard assay; how it was run: as §1
[28] = tested on: Mycobacterium tuberculosis; experiment: Inhibition of multidrug resistance efflux pump in Mycobacterium tuberculosis H37Rv assessed as isoniazid MIC at 0.12 ug/ml after 7 days by two-dimensional broth microdilution checkerboard assay; settings: 168 h; how it was run: as §2
[29] = tested on: Mycobacterium tuberculosis; experiment: Inhibition of multidrug resistance efflux pump in Mycobacterium tuberculosis H37Rv assessed as rifampin MIC at 3.75 ug/ml after 7 days by two-dimensional broth microdilution checkerboard assay; settings: 168 h; how it was run: as §2

Q: For `COc1ccc(N(CCC2CCCCN2C)C(C)C)cc1OC` (racemic), which MIC [1] is on record?
A: 2 µg/mL

Q: What about the “fold change (FC)” value [2] of the same molecule?
A: 4

Q: And the “fold change (FC)” value [3]?
A: 4

Q: What about the “fold change (FC)” value [4] of the same molecule?
A: 4

Q: And the Ratio IC50 [5]?
A: 2

Q: What about the MIC [6] of the same molecule?
A: 0.1 µg/mL

Q: And the MIC [7]?
A: 100 ng/mL

Q: What about the MIC [8] of the same molecule?
A: < 0.0156 µg/mL

Q: What about the MIC [9] of the same molecule?
A: 0.25 µg/mL

Q: How did the MIC [10] turn out when `CN1CCCCC1CCn1c2ccccc2c2ccccc21` (racemic) was run?
A: 1 µg/mL

Q: What about the MIC [1] of the same molecule?
A: 1 µg/mL

Q: And the “fold change (FC)” value [11]?
A: >128

Q: And the “fold change (FC)” value [12]?
A: >128

Q: What about the “fold change (FC)” value [13] of the same molecule?
A: >128

Q: And the “fold change (FC)” value [14]?
A: >64

Q: And the MIC [7]?
A: < 0.078 ng/mL

Q: What about the MIC [9] of the same molecule?
A: 0.0625 µg/mL

Q: With `CN1CCCCC1CCn1ccc2ccc(Br)cc21` (racemic) as the molecule, how does the MIC [1] read?
A: 1 µg/mL

Q: And the “fold change (FC)” value [15]?
A: >128

Q: What about the “fold change (FC)” value [2] of the same molecule?
A: >164

Q: What about the “fold change (FC)” value [3] of the same molecule?
A: 16

Q: And the “fold change (FC)” value [4]?
A: 4

Q: And the “fold change (FC)” value [12]?
A: >128

Q: What about the “fold change (FC)” value [16] of the same molecule?
A: >128

Q: What about the “fold change (FC)” value [13] of the same molecule?
A: >128

Q: What about the “fold change (FC)” value [17] of the same molecule?
A: >128

Q: What about the “fold change (FC)” value [14] of the same molecule?
A: 8

Q: What about the “fold change (FC)” value [18] of the same molecule?
A: >164

Q: What about the Ratio IC50 [5] of the same molecule?
A: 2

Q: What about the MIC [6] of the same molecule?
A: < 0.00078 µg/mL

Q: What about the MIC [7] of the same molecule?
A: 50 ng/mL

Q: What about the MIC [8] of the same molecule?
A: < 0.0156 µg/mL

Q: What about the MIC [9] of the same molecule?
A: 0.0312 µg/mL

Q: `CN1CCCCC1CCn1cnc2ccccc21` (racemic) was tested. Which MIC [1] did it give?
A: 1 µg/mL

Q: What about the “fold change (FC)” value [15] of the same molecule?
A: >128

Q: What about the “fold change (FC)” value [16] of the same molecule?
A: >128

Q: And the “fold change (FC)” value [17]?
A: >128

Q: And the “fold change (FC)” value [18]?
A: >64

Q: What about the Ratio IC50 [5] of the same molecule?
A: 2

Q: What about the MIC [6] of the same molecule?
A: < 0.00078 µg/mL

Q: What about the MIC [7] of the same molecule?
A: 100 ng/mL

Q: What about the MIC [8] of the same molecule?
A: < 0.0156 µg/mL

Q: And the MIC [9]?
A: 0.5 µg/mL

Q: With `CSc1ccc2c(c1)N(CCC1CCCCN1C)c1ccccc1S2` (centres undefined) [THIORIDAZINE] as the molecule, how does the MIC [19] read?
A: 1 µg/mL

Q: And the MIC [20]?
A: 1 µg/mL

Q: And the MIC [21]?
A: < 0.0156 µg/mL

Q: What about the MIC [22] of the same molecule?
A: 1 µg/mL

Q: What about the MIC [23] of the same molecule?
A: 1 µg/mL

Q: What about the MIC [24] of the same molecule?
A: 1 µg/mL

Q: What about the MIC [25] of the same molecule?
A: 6.25 µg/mL

Q: And the “fold change (FC)” value [26]?
A: >128

Q: What about the “fold change (FC)” value [27] of the same molecule?
A: >64

Q: What about the MIC [28] of the same molecule?
A: 0.1 µg/mL

Q: What about the MIC [29] of the same molecule?
A: 1 µg/mL
